How the values were obtained:
[1] = target: Calcium/calmodulin-dependent protein kinase type II subunit beta (Homo sapiens) (UniProt Q13554); assay: Inhibition of human recombinant CaMK2b at 40 nM in presence of ATP by radiometric assay relative to control
[2] = target: T1, Serine/threonine-protein kinase Sgk3 (Homo sapiens) (UniProt Q96BR1); assay: Inhibition of human recombinant SGK3 at 40 nM in presence of ATP by radiometric assay relative to control
T1 sequence (whole entry): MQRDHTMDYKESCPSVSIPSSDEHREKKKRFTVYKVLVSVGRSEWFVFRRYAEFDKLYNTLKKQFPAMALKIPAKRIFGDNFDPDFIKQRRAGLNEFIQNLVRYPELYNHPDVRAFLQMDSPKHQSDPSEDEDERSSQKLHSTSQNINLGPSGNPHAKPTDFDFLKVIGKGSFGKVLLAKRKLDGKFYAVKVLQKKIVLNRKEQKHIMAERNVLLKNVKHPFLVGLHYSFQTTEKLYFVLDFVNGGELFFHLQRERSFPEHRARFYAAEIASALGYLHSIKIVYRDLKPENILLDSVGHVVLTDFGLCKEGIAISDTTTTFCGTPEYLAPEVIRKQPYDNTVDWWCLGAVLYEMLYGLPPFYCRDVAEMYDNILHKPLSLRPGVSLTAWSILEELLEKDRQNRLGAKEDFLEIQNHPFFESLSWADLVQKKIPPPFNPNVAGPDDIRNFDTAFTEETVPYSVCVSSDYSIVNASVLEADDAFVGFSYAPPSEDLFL

[3] = target: T2, Aurora kinase C (Homo sapiens) (UniProt Q9UQB9); assay: Inhibition of human recombinant AurC at 40 nM in presence of ATP by radiometric assay relative to control
T2 sequence (whole entry): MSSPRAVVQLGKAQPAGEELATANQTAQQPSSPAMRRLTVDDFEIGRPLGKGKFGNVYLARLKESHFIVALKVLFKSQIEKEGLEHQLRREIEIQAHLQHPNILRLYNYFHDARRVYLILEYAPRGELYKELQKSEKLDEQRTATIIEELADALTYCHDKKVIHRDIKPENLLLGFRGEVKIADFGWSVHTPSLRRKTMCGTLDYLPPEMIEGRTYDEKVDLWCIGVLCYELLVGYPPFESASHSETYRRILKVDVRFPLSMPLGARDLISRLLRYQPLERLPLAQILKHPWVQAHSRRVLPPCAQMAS
Outline: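 Part of a radiometric in vitro activity panel of 327 recombinant human kinases. Each kinase was tested in duplicate at one inhibitor concentration. Activity remaining was expressed as a percentage of the vehicle control, and percent inhibition was taken as 100 minus that value.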

[4] = target: Serine/threonine-protein kinase 4 (Homo sapiens) (UniProt Q13043); assay: Inhibition of human recombinant MST1 at 15 nM related to control ULK1
[5] = target: Serine/threonine-protein kinase pim-3 (Homo sapiens) (UniProt Q86V86); assay: Inhibition of human recombinant PIM3 at 15 nM in presence of ATP by radiometric assay relative to control
[6] = target: Non-receptor tyrosine-protein kinase TYK2 (Homo sapiens) (UniProt P29597); assay: Inhibition of human recombinant TYK2 at 15 nM in presence of ATP by radiometric assay relative to control
[7] = target: Receptor tyrosine-protein kinase erbB-4 (Homo sapiens) (UniProt Q15303); assay: Inhibition of human recombinant ErbB4 at 15 nM in presence of ATP by radiometric assay relative to control
[8] = target: TRAF2 and NCK-interacting protein kinase (Homo sapiens) (UniProt Q9UKE5); assay: Inhibition of human recombinant TNIK at 15 nM related to control ULK1
[9] = target: Serine/threonine-protein kinase 24 (Homo sapiens) (UniProt Q9Y6E0); assay: Inhibition of human recombinant MST3 at 15 nM related to control ULK1
[10] = target: Serine/threonine-protein kinase N2 (Homo sapiens) (UniProt Q16513); assay: Inhibition of human recombinant PKN2 at 500 nM in presence of ATP by radiometric assay relative to control
[11] = target: T3, Dual specificity protein kinase TTK (Homo sapiens) (UniProt P33981); assay: Inhibition of human recombinant TTK at 500 nM related to control ULK1
T3 sequence (whole entry): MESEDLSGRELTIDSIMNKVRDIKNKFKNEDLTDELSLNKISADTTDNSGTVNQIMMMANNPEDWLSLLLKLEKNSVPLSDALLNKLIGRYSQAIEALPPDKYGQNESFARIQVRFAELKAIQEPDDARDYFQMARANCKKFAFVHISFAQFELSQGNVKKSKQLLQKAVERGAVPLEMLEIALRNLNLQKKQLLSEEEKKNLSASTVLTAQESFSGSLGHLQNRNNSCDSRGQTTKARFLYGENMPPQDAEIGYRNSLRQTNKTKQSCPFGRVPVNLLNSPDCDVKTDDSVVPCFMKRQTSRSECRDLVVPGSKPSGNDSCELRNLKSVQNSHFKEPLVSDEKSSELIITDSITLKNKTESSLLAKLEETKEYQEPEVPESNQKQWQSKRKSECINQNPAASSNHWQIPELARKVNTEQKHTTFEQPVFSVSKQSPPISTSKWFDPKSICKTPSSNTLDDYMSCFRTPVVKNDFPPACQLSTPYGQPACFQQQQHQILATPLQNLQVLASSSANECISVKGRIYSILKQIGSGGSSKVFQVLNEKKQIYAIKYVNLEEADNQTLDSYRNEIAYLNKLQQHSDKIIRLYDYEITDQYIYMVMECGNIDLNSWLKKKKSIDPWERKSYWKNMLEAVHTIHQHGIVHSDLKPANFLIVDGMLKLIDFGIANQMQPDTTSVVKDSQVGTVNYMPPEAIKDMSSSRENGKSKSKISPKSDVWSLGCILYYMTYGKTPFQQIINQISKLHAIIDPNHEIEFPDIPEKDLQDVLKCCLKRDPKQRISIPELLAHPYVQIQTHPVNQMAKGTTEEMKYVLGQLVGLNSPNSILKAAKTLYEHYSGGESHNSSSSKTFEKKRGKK

[12] = target: RAC-alpha serine/threonine-protein kinase (Homo sapiens) (UniProt P31749); assay: Inhibition of human recombinant AKT1 at 500 nM related to control ULK1
[13] = target: RAC-beta serine/threonine-protein kinase (Homo sapiens) (UniProt P31751); assay: Inhibition of human recombinant AKT2 at 500 nM in presence of ATP by radiometric assay relative to control
Outline: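 Panel of 327 recombinant human kinases in radiometric activity assays, each screened in duplicate at a single inhibitor concentration; percent activity remaining relative to vehicle control, percent inhibition taken as 100 minus activity remaining.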

[14] = target: Tyrosine-protein kinase Lck (Homo sapiens) (UniProt P06239); assay: Inhibition of human recombinant LCK at 500 nM in presence of ATP by radiometric assay relative to control
Chain of Tyrosine-protein kinase Lck (Homo sapiens) (P06239 2-509 limits assumed): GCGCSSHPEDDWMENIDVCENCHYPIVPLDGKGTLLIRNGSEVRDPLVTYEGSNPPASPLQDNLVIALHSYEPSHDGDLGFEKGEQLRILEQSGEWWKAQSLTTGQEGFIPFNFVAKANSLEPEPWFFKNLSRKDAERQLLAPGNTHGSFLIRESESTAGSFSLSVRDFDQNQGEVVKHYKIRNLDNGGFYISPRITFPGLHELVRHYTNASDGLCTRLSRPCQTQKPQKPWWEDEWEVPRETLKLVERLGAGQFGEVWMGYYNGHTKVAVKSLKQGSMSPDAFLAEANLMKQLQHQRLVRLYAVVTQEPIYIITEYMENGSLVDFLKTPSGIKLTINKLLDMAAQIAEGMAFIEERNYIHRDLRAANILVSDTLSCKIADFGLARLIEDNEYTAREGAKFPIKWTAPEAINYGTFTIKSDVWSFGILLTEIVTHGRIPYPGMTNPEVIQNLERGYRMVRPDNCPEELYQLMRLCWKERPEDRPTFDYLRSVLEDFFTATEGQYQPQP

Chain of Serine/threonine-protein kinase N2 (Homo sapiens) (Q16513 whole entry, looked up): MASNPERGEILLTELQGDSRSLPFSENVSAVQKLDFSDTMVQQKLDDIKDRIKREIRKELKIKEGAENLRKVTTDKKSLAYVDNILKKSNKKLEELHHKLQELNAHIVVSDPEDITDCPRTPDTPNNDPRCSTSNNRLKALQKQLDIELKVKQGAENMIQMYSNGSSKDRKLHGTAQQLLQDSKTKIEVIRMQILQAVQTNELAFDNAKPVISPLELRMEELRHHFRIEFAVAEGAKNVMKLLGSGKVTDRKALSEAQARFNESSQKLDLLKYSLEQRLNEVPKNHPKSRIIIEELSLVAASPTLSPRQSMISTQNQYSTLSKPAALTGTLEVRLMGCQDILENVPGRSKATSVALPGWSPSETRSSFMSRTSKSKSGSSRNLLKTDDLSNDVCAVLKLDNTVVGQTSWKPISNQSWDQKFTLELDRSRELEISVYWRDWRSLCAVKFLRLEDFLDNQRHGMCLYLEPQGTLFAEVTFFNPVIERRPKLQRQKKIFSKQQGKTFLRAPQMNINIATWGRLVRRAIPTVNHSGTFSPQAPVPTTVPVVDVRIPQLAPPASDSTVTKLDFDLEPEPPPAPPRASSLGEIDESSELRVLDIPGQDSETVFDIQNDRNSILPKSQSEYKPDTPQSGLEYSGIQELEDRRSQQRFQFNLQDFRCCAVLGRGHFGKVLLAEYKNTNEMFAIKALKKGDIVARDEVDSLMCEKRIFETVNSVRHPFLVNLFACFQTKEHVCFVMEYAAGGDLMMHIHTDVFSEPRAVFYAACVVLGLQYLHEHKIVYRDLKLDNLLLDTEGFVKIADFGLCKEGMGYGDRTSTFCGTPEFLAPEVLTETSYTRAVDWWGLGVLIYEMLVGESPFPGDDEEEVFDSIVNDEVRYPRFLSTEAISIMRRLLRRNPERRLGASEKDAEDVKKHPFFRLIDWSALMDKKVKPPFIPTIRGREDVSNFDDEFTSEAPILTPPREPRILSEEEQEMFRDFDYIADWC
Chain of Receptor tyrosine-protein kinase erbB-4 (Homo sapiens) (Q15303 whole entry): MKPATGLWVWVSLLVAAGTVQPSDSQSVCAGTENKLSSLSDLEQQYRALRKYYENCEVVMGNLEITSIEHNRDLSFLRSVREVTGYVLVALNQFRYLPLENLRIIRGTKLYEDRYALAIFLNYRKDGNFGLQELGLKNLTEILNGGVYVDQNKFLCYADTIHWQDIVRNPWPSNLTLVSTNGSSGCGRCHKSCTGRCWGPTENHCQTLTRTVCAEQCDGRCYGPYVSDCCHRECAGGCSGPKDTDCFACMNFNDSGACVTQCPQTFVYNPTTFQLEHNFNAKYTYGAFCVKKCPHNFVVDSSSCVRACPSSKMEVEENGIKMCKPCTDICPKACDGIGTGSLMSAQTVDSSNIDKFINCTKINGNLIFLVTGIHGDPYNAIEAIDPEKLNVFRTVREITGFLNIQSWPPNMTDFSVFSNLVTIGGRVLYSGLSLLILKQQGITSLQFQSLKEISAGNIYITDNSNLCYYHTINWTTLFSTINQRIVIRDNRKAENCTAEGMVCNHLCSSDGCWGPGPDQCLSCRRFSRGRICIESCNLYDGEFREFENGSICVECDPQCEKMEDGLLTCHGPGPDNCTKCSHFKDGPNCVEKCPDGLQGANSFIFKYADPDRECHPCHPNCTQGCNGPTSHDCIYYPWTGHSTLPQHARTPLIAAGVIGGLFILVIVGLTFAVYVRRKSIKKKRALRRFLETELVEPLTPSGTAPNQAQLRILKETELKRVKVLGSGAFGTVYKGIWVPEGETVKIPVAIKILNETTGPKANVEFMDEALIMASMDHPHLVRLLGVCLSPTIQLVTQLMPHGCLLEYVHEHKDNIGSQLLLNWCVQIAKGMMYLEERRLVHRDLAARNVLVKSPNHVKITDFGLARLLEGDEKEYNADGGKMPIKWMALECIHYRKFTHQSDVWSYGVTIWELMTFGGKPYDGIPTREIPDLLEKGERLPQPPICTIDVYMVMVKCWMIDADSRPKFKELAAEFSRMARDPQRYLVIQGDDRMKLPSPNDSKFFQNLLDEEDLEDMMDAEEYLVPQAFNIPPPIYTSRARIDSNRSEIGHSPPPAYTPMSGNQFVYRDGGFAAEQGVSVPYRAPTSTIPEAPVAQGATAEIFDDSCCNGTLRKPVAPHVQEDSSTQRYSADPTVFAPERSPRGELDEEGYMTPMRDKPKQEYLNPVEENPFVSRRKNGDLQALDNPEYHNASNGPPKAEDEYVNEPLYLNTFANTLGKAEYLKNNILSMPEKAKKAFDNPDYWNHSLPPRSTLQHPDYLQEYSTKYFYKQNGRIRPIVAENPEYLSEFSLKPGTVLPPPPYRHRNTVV
Chain of RAC-beta serine/threonine-protein kinase (Homo sapiens) (P31751 whole entry): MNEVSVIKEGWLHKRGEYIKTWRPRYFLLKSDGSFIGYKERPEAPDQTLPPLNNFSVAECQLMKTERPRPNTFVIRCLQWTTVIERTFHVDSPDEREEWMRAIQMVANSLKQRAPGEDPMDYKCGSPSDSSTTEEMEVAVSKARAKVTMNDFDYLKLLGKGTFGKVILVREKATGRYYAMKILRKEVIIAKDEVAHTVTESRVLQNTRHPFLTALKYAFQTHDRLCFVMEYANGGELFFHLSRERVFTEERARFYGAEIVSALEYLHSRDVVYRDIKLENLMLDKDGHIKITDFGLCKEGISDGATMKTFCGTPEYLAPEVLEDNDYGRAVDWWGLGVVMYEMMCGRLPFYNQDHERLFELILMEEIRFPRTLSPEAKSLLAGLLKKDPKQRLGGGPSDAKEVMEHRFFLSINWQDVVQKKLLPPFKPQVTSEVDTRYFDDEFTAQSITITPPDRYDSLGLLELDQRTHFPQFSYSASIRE
Chain of Serine/threonine-protein kinase 24 (Homo sapiens) (Q9Y6E0 whole entry, looked up): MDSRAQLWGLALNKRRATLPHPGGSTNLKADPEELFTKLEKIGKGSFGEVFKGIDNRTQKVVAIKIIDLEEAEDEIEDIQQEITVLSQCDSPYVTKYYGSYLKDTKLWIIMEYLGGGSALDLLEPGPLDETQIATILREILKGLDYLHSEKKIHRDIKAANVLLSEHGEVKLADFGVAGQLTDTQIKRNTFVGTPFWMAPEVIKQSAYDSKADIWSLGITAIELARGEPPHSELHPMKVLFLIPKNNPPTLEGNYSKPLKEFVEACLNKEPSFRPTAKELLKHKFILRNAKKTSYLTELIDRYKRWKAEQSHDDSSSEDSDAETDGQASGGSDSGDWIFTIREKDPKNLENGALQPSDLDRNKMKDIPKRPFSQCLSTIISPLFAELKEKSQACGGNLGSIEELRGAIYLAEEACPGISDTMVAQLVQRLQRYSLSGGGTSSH
Chain of Non-receptor tyrosine-protein kinase TYK2 (Homo sapiens) (P29597 whole entry): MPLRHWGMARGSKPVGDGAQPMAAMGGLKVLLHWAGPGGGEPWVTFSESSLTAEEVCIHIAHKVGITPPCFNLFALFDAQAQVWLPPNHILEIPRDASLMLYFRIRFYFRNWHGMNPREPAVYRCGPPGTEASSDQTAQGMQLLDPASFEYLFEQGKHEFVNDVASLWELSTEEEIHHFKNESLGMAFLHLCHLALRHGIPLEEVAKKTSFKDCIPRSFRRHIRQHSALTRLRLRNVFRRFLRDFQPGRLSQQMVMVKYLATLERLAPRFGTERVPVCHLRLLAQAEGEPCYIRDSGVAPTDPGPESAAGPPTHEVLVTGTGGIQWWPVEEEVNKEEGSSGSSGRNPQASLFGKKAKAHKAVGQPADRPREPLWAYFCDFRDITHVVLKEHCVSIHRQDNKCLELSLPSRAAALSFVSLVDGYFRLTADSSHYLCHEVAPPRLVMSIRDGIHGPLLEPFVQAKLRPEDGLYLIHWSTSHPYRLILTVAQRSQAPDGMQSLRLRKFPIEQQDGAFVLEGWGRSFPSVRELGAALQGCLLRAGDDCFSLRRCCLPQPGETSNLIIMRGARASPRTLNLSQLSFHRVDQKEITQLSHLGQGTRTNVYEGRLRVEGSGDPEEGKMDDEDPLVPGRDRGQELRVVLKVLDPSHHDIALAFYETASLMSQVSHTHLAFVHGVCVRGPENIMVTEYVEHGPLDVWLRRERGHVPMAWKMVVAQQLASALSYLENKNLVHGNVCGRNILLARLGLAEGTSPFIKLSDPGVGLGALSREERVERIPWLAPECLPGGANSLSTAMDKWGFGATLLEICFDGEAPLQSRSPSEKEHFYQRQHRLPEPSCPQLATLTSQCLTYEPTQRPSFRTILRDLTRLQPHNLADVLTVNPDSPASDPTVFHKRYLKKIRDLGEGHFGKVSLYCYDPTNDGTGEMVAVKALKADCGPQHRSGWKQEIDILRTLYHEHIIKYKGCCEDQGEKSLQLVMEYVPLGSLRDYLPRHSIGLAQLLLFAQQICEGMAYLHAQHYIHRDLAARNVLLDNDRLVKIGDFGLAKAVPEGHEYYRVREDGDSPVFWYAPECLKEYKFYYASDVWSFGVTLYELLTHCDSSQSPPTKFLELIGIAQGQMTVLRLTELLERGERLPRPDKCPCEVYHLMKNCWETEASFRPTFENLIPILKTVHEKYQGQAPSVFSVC

Compound: O=C(N[C@@H](C1CC1)C(F)(F)F)c1cc(-c2cnn3cc(-c4ccc(F)cc4)cnc23)cs1
- inhibition [1]: 0%
- inhibition [2]: 0%
- inhibition [3]: 0%

Compound: CC(C)[C@H](NC(=O)c1cc(-c2cnn3cc(-c4ccc(OCCN5CCCCC5)cc4)cnc23)cs1)C(F)(F)F
- fold change (FC) [4]: 0.03
- inhibition [5]: 2%
- inhibition [6]: 2%
- inhibition [7]: 0%
- fold change (FC) [8]: 0.06
- fold change (FC) [9]: 0

Compound: CNC(=O)c1ccccc1Oc1nc(Nc2cc(OC)c(OC)c(OC)c2)ncc1Br
- inhibition [10]: 0%
- fold change (FC) [11]: 0.15
- fold change (FC) [12]: 0
- inhibition [13]: 7%
- inhibition [14]: 13%

— ChEMBL document CHEMBL5653631, “A Potent and Selective ULK1 Inhibitor Suppresses Autophagy and Sensitizes Cancer Cells to Nutrient Stress” (iScience, 2018)
